Test results published in ChEMBL document CHEMBL4145656, “Additional Insights into Hypericum perforatum Content: Isolation, Total Synthesis, and Absolute Configuration of Hyperbiphenyls A and B from Immunomodulatory Root Extracts” (J Nat Prod, 2018).
One block for each compound: values may come before it. Calls of active or inactive are those of the source. The rule behind the calls is not given here.

Experiments:
HUVEC [1] = assay: Immunomodulatory activity in HUVEC assessed as inhibition of IFNgamma-induced MICA expression at 10 uM pretreated for 1 hr followed by IFNgamma stimulation and measured after 48 hrs by immunostaining based flow cytometry relative to control; format: functional
HUVEC [2] = assay: Immunomodulatory activity in HUVEC assessed as inhibition of IFNgamma-induced HLA-E expression at 10 uM pretreated for 1 hr followed by IFNgamma stimulation and measured after 48 hrs by immunostaining based flow cytometry relative to control; format: functional
Method in brief: (§1)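 Endothelial cells were stimulated with IFNγ to upregulate MHC class II and HLA-E in the presence of test agent at 10 μM. Surface expression was measured by flow cytometry.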

HUVEC [3] = assay: Immunomodulatory activity in HUVEC assessed as inhibition of IFNgamma-induced HLA-DR expression at 10 uM pretreated for 1 hr followed by IFNgamma stimulation and measured after 48 hrs by immunostaining based flow cytometry relative to control; format: functional; method in brief: as §1
HUVEC [4] = assay: Immunomodulatory activity in HUVEC assessed as inhibition of IFNgamma-induced MHC-1 expression at 10 uM pretreated for 1 hr followed by IFNgamma stimulation and measured after 48 hrs by immunostaining based flow cytometry relative to control; format: functional
Method in brief: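 Cultured vascular endothelial cells were stimulated with IFNγ to upregulate MHC molecules (MHC class I, class II, HLA-E) in the presence of the test compound at 10 μM. Surface expression of MHC was then quantified by flow cytometry.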

HUVEC [5] = assay: Immunomodulatory activity in HUVEC assessed as inhibition of TNFalpha-induced VCAM1 expression at 5 to 50 uM measured by ELISA relative to control; format: functional, Homo sapiens
Method in brief: (§2)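 Cell-based ELISA on cultured vascular endothelial cells quantifying surface molecules. Cells were stimulated with TNF to induce VCAM-1 and MICA, or with IFNγ to induce MHC class I. Test agents were present at 5, 25 and 50 μM.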

HUVEC [6] = assay: Immunomodulatory activity in HUVEC assessed as inhibition of IFNgamma-induced MHC1 expression at 5 to 50 uM measured by ELISA relative to control; format: functional, Homo sapiens; method in brief: as §2
HUVEC [7] = assay: Immunomodulatory activity in HUVEC assessed as inhibition of TNFalpha-induced MICA expression at 5 to 50 uM measured by ELISA relative to control; format: functional, Homo sapiens; method in brief: as §2
HUVEC [8] = assay: Reduction in basal MICA expression in HUVEC at 10 uM measured after 1 hr by immunostaining based flow cytometry; format: ADME, cell-based; design: scale not given: the % may be the effect or the level left; conditions: human
HUVEC [9] = assay: Effect on HLA-DR expression in HUVEC at 10 uM measured after 1 hr by immunostaining based flow cytometry; format: ADME, cell-based; conditions: human
HUVEC [10] = assay: Effect on MHC-1 expression in HUVEC at 10 uM measured after 1 hr by immunostaining based flow cytometry; format: ADME, cell-based; conditions: human
HUVEC [11] = assay: Effect on HLA-E expression in HUVEC at 10 uM measured after 1 hr by immunostaining based flow cytometry; format: ADME, cell-based; conditions: human

SMILES: COc1cc(C2Oc3c(OC)cc4c(=O)c5ccccc5oc4c3OC2CO)ccc1O (configuration not stated)
Activity (HUVEC [1]; Homo sapiens): inactive
Activity (HUVEC [2]; Homo sapiens): inactive
Activity (HUVEC [3]; Homo sapiens): inactive
Activity (HUVEC [4]; Homo sapiens): inactive

SMILES: COc1cc(-c2ccccc2)cc2c1C[C@H](O)C(C)(C)O2
Activity (HUVEC [1]; Homo sapiens): inactive
Activity (HUVEC [2]; Homo sapiens): inactive
Activity (HUVEC [3]; Homo sapiens): inactive
Activity (HUVEC [4]; Homo sapiens): inactive

SMILES: COc1cc(-c2ccccc2)cc2c1C[C@@H](C(C)(C)O)O2
Activity (HUVEC [1]; Homo sapiens): inactive
Activity (HUVEC [2]; Homo sapiens): inactive
Activity (HUVEC [3]; Homo sapiens): inactive
Activity (HUVEC [4]; Homo sapiens): inactive

SMILES: O.O=P(O)(O)C(O)(Cn1ccnc1)P(=O)(O)O [ZOLEDRONIC ACID]
Activity (HUVEC [4]): 67%

Activity (HUVEC [8]): 25%
SMILES: COc1c(O)ccc2c(=O)c3c(O)cc4c(c3oc12)C(C)(C)C(C)O4 (configuration not stated)
inhibition (INH) (HUVEC [5]): >50%
inhibition (INH) (HUVEC [6]): 10 - 25%
inhibition (INH) (HUVEC [7]): <10%
Activity (HUVEC [1]): 24%
Activity (HUVEC [2]): 40%
Activity (HUVEC [3]): 25%
Activity (HUVEC [9]): Non-Toxic
Activity (HUVEC [10]): Non-Toxic
Activity (HUVEC [11]): Non-Toxic

SMILES: COc1cc2oc3cc(O)cc(O)c3c(=O)c2c2c1OC(C)(C)C=C2
Activity (HUVEC [1]; Homo sapiens): inactive
Activity (HUVEC [2]; Homo sapiens): inactive
Activity (HUVEC [3]; Homo sapiens): inactive
Activity (HUVEC [4]; Homo sapiens): inactive
